We go through 21 compounds from ChEMBL document CHEMBL4706740, “Structure-Activity Study of Nitazoxanide Derivatives as Novel STAT3 Pathway Inhibitors” (ACS Med Chem Lett, 2021).

Series [1] in a line: Cytotoxicity against human HeLa cells assessed as inhibition of cell viability at 10 uM measured after 48 hrs by MTT assay. The conditions noted are these: read-out: INH. It is filed as cell-based.
Series [2] deals with Signal transducer and activator of transcription 3 (Homo sapiens) (UniProt P40763). The series is described as follows: Inhibition of IL-6 induced STAT3 transcriptional activity in human HEK-Blue IL-6 cells assessed as secreted embryonic alkaline phosphatase reporter gene expression at 10 uM by microplate reader. The format is cell-based. The method, boiled down:
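Single-concentration screen in HEK-Blue IL-6 cells: % inhibition of the SEAP reporter read-out of STAT3 pathway activity, with viability checked by MTT in parallel. Values are averages of three independent experiments.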
Background: In a reporter assay the amount or activity of a reporter protein is the signal.

Series [3] in a line: Cmax in Sprague-Dawley rat at 25 mg/kg, IG. The format is ADME, organism-based. Further details: route […], dose 25 mg/kg. The settings on record: in vivo, po. Summed up: (§1)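 Rats, n = 3 per group, received a single dose either intragastrically (25 mg/kg) or intravenously (5 mg/kg). Plasma concentration–time curves were used to derive t1/2α, t1/2β, Vd/F, CL/F, AUC0–∞, Tmax and Cmax. Absolute oral bioavailability was calculated from the ig and iv data.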

The nature of series [4]: Apparent oral clearance in Sprague-Dawley rat at 25 mg/kg, IG. It is filed as ADME, organism-based. The conditions noted are these: in vivo, read-out: CL/F (converted). The method, boiled down: as §1
Series [5] can be described thus: Apparent volume of distribution in Sprague-Dawley rat at 5 mg/kg, iv. It is filed as ADME, organism-based. The conditions noted are these: in vivo. Summed up: as §1
A short description of series [6]: Half life in Sprague-Dawley rat at 25 mg/kg, IG. It is filed as ADME, organism-based. The conditions noted are these: in vivo, po. Summed up:
as §1

A short description of series [7]: Elimination Half life in Sprague-Dawley rat at 5 mg/kg, iv. The format is ADME, organism-based. The settings on record: in vivo, read-out: beta t1/2 (converted). Summed up: as §1
A short description of series [8]: Elimination Half life in Sprague-Dawley rat at 25 mg/kg, IG. The format is ADME, organism-based. The settings on record: in vivo, po, read-out: beta t1/2 (converted). Summed up: as §1
Series [9] in a line: Apparent volume of distribution in Sprague-Dawley rat at 25 mg/kg, IG. It is filed as ADME, organism-based. The settings on record: in vivo, po.
The nature of series [10]: Cmax in Sprague-Dawley rat at 5 mg/kg, iv. It is filed as ADME, organism-based. Further details: route intravenous, dose 5 mg/kg. The conditions noted are these: in vivo. The method, boiled down: as §1
Series [11] is described as follows: Half life in Sprague-Dawley rat at 5 mg/kg, iv. The conditions noted are these: in vivo. The format is ADME, organism-based. Summed up:
as §1

Series [12] can be described thus: Tmax in Sprague-Dawley rat at 25 mg/kg, IG. The format is ADME, organism-based. The conditions noted are these: in vivo, po.
Series [13] is described as follows: AUC (0 to infinity) in Sprague-Dawley rat at 25 mg/kg, IG. The format is ADME, organism-based. Set-up: route […], time infinity, dose 25 mg/kg. The conditions noted are these: in vivo, po. The method, boiled down: as §1
Series [14] in a line: Absolute bioavailability in Sprague-Dawley rat at 25 mg/kg, IG. It is filed as ADME, organism-based. The conditions noted are these: in vivo, po. The method, boiled down:
as §1

A short description of series [15]: AUC (0 to infinity) in Sprague-Dawley rat at 5 mg/kg, iv. It is filed as ADME, organism-based. Set-up: route intravenous, time infinity, dose 5 mg/kg. The settings on record: in vivo. Summed up:
as §1

Series [16] can be described thus: Cytotoxicity against human HEK 293T cells assessed as cell growth inhibition at 10 uM measured after 48 hrs by MTT assay. The format is cell-based. A general note: Formazan colour is commonly taken as a measure of viable cells.
Series [17] is described as follows: Cytotoxicity against human HEK 293T cells assessed as cell growth inhibition at 50 uM measured after 48 hrs by MTT assay. It is filed as cell-based.
The subject of series [18] is HeLa. The series is described as follows: Cytotoxicity against human HeLa cells assessed as inhibition of cell viability measured after 48 hrs by MTT assay. The format is functional, cell-based. Summed up: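 Growth was read by MTT assay and IC50 taken from dose–response curves. Values are averages of three independent experiments.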

Chain of Signal transducer and activator of transcription 3 (Homo sapiens) (P40763 whole entry): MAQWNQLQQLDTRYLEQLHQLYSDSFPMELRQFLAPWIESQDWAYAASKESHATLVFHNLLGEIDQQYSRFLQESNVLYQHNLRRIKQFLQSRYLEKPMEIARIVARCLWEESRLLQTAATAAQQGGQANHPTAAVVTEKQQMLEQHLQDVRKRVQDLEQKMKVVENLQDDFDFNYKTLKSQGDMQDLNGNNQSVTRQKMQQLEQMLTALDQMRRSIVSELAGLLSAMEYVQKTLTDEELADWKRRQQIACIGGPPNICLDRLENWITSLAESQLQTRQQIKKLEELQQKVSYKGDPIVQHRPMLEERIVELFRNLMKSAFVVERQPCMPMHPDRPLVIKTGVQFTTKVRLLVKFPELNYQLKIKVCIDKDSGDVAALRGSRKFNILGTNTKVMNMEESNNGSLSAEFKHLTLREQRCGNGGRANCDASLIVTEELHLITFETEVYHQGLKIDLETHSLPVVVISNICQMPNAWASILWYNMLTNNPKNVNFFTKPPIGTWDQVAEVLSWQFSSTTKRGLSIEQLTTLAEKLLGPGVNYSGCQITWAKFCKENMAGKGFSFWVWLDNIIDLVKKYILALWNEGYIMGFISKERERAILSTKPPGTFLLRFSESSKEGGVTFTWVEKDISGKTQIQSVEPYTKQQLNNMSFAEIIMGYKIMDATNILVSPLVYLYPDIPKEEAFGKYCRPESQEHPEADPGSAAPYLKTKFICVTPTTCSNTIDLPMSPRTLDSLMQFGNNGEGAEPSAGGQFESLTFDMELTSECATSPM

Take `O=C(Nc1ncc([N+](=O)[O-])s1)c1ccccc1Br`: the cytotoxicity at 48 h, 10 µM in series [1] was -10.1%. Besides, the inhibition (commonly the drop in the measured response relative to a control, in per cent) in [2] was determined as 25.1%.

`O=C(Nc1ncc([N+](=O)[O-])s1)c1ccc(C(F)(F)F)cc1`: the Cmax (commonly the maximum level reached in the sampled fluid or tissue) in series [3] came out at 20700 ng/mL; in series [10], 28100 ng/mL. Besides, in [4], the CL/F was 0.833 mL/min/kg. The Vd/F in [5] and in series [9] was 0.5 L/kg in each case. Moreover, the half-life is 1.9 h in series [6], 2.3 h in [7], 11.1 h in series [8] and 3.6 min in series [11]. The Tmax (usually the time at which the peak concentration occurs) in series [12] worked out at 4 h. The figures for the AUC(0-inf) in [13] and in series [15] were 391 µg·h/mL and 89.4 µg·h/mL, respectively. In addition, in [14], the bioavailability (in general, the share of a dose that reaches the circulation, judged against a reference dose that is usually intravenous) came out at 87.4%. With `O=C(Nc1ncc([N+](=O)[O-])s1)c1ccc(N2CCOCC2)cc1`, the cytotoxicity at 48 h, 10 µM in series [1] is 50.6%. In addition, in [2], the inhibition amounted to 9%. Consider `C#CCN(C(=O)c1ccc(C(F)(F)F)cc1)c1ncc([N+](=O)[O-])s1`, for which, in [2], the inhibition is 9.1%. For `CC(C)(C)c1ccc(C(=O)Nc2ncc([N+](=O)[O-])s2)cc1`, the inhibition in series [2] was determined as 43.7%.

In the case of `CN1CCN(c2ccc(C(=O)Nc3ncc([N+](=O)[O-])s3)cc2)CC1`, the inhibition in [2] was -3.3%.

For the compound `COc1ccc(C(=O)Nc2ncc([N+](=O)[O-])s2)cc1`, the inhibition in series [2] worked out at 14.9%. Same read-out and setting: as for `CS(=O)(=O)c1ccc(C(=O)Nc2ncc([N+](=O)[O-])s2)cc1`, the figure is 5.3%; as for `Cc1ccccc1C(=O)Nc1ncc([N+](=O)[O-])s1`, 36.4%.

Regarding `NS(=O)(=O)c1ccc(C(=O)Nc2ncc([N+](=O)[O-])s2)cc1`, the inhibition in [2] was -9.7%. On the same count and under the same terms, the result for `O=C(Nc1ncc([N+](=O)[O-])s1)c1ccc(O)c(O)c1` reads 26.7%. On the same count and under the same terms, as for `O=C(Nc1ncc([N+](=O)[O-])s1)c1ccc(O)cc1`, the figure is 20.9%; as for `O=C(Nc1ncc([N+](=O)[O-])s1)c1ccc(O)cc1O`, 15.5%; as for `O=C(Nc1ncc([N+](=O)[O-])s1)c1ccc(S(=O)(=O)Nc2ccccc2)cc1`, 9%. Take `O=C(Nc1ncc([N+](=O)[O-])s1)c1cccc(O)c1`: in [2], the inhibition is 28.5%. The same measure, in the same setting: as for `O=C(Nc1ncc([N+](=O)[O-])s1)c1ccccc1`, the figure is 35.5%.

`O=C(Nc1ncc([N+](=O)[O-])s1)c1ccccc1Cl`: in series [2], the inhibition came out at 23%. For `O=C(Nc1ncc([N+](=O)[O-])s1)c1ccccc1F`, in series [2], the inhibition was found to be 22.1%.

On to `O=C(Nc1ncc([N+](=O)[O-])s1)c1ccccc1[N+](=O)[O-]`, for which, in [2], the inhibition amounted to 19%.

With `O=C(Nc1ncc([N+](=O)[O-])s1)c1ccccc1O` [TIZOXANIDE], the inhibition at 48 h, 10 µM in [16] was -5.7%. In addition, the cytotoxicity at 48 h, 10 µM in [1] stood at 12.7%. Also, the inhibition at 48 h, 50 µM in [17] is 21.6%. The IC50 (commonly the point on the concentration scale where inhibition reaches its midpoint) in series [18] is 29.8 µM. For `C[C@H](NC(=O)/C(C#N)=C/c1cccc(Br)n1)c1ccccc1` [WP 1066], in series [16], the inhibition at 48 h, 10 µM turned out to be 79.9%. For the same compound, in series [17], the inhibition at 48 h, 50 µM was 97.2%. For the same compound, the concentration for half-maximal inhibition (IC50) in series [18] turned out to be 4.2 µM.
